Most compounds without a hit are left out; they make up all but 4.2% or so of the library.
SENP1 inh: SENP1 (human) catalytic domain inhibition. Q9P0U3. recombinant SENP1 catalytic domain, CyPet-SUMO1-YPet FRET cleavage. inhibition, % at 10 µM. 360,000 tested, 0.21% active. AID 624204;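 active = inhibition at least 30% at 10 µM, raw YFP signal under a set limit, fluorescence ratio 0.5 to 1.5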
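material = recombinant human SENP1 catalytic domain, His6-tagged | quantity = 20 pM enzyme | reagent = 25 nM SUMO1 FRET substrate | compound dosing = 10 µM single point, 0.5% DMSO | timing = 50 min enzyme reaction, room temperature, light-protected | detection = FRET, CFP and YFP emission | control set = no-enzyme low, enzyme-DMSO high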
PfM18AAP inh-1: PfM18AAP enzyme inhibition | recombinant PfM18AAP, H-Glu-NHMec fluorogenic cleavage | inhibition, % at 7.35 µM | 290,000 tested, 1.2% active | AID 1822;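 active = inhibition above the campaign mean inhibition over all tested compounds plus 3 SD, cut at about 28% in these data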
HDAC3 inhib: inhibitors of human histone deacetylase 3; O15379; recombinant HDAC3, fluorogenic peptide/trypsin coupled, fluorescence; inhibition, % at 8.3 µM; 320,000 tested, 0.15% active; in the data active = inhibition above about 26%, passing the limit was not always enough; inconclusive = no clear call, values can overlap the other calls
CTSL1 counter-1: blocks F. hepatica cathepsin L1 in PFM18AAP counter-screen | 300,000 tested, 0.49% active | AID 1906 | recombinant F. hepatica cathepsin L1, Z-Leu-Arg-MCA fluorescence | inhibition, % at 5.96 µM;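 active = inhibition above the mean of all tested compounds plus 3 SD, set per screening campaign, cut at about 17% in these data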
AHR activator: activates the human aryl hydrocarbon receptor | AHR-responsive luciferase reporter cells, luminescence | activation, % at 5 µM | 320,000 tested, 2.5% active | AID 2796; in the data active = activation above about 47%
Target sequence (P35869 whole entry, looked up): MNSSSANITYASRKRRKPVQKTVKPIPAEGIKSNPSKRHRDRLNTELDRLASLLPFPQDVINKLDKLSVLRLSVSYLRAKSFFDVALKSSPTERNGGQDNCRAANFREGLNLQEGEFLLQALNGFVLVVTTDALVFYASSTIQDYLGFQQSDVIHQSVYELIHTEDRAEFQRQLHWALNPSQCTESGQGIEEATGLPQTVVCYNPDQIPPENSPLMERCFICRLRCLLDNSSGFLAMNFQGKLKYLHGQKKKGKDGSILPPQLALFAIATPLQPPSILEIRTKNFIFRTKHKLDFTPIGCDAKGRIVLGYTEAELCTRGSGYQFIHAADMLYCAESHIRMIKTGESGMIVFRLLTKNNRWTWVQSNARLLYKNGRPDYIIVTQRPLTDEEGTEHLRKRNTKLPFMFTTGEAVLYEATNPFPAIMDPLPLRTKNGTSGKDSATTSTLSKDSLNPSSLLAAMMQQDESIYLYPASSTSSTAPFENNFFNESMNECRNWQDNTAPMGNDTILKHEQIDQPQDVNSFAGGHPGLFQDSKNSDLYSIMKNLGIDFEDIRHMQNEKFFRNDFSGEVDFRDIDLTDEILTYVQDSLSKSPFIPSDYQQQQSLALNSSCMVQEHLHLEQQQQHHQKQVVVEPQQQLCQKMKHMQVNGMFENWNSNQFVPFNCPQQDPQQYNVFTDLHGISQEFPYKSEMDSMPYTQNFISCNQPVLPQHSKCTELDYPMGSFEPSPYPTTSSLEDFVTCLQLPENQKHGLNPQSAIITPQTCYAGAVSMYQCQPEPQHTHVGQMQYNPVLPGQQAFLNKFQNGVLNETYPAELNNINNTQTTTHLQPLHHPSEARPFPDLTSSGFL
GAA850 FXN act: frataxin GAA850 promoter activation | HEK293 lucGAA850 FXN promoter luciferase reporter, 24 h; percent of 10 µM SAHA response | activation, % at 6 µM | 360,000 tested, 0.56% active | AID 540364;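 active = activation above the average of all compounds screened plus 3 SD, cutoff fixed separately per campaign, cut at about 7.5% in these data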
PfM18AAP inh-2: confirmation of Plasmodium falciparum M18 aspartyl aminopeptidase inhibitors. AID 2170. inhibition, % at 7.35 µM. recombinant PfM18AAP, H-Glu-NHMec fluorogenic cleavage. shares compounds with PfM18AAP inh-1. 2,400 tested, 28% active;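 active = mean inhibition over replicate wells above the hit cutoff set for the earlier primary screen, cut at about 29% in these data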
CTSL1 counter-2: counter-screen for PFM18AAP inhibitors: confirmation of human cathepsin L inhibitors. shares compounds with PfM18AAP inh-1. purified cathepsin L1, Z-Leu-Arg-MCA fluorescence. inhibition, % at 5.96 µM. 2,400 tested, under 10 active;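 active = average inhibition across replicates above the hit cutoff set in the earlier primary screen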
Each line names hits and unclear results; the compound was inactive in the other large screens (follow-up assays come after a bar, where shown).

COc1cccc(-c2cc3nc(NCCN4CCCC4)n(C)c(=O)c3s2)c1	none (no result: PfM18AAP inh-1, HDAC3 inhib, CTSL1 counter-1, AHR activator)
CCN(CCCNC(=O)C1CCC(=O)N1Cc1ccc(C)cc1)c1cccc(C)c1 (centres undefined)	PfM18AAP inh-1 54, HDAC3 inhib inconclusive | PfM18AAP inh-2 inactive | CTSL1 counter-2 inactive
CCN(CCCNC(=O)C1CCC(=O)N1Cc1ccccc1Cl)c1cccc(C)c1 (centres undefined)	PfM18AAP inh-1 37 | PfM18AAP inh-2 inactive | CTSL1 counter-2 inactive
CCN(CC)S(=O)(=O)c1ccc2oc(SCC(=O)NC3CC3)nc2c1	PfM18AAP inh-1 32 | PfM18AAP inh-2 inactive | CTSL1 counter-2 inactive
COc1ccc(/C(C)=N/NC(=O)CNC(=O)c2ccco2)cc1	none
Cc1c(N/C=C/C(=O)C(F)(F)F)c(=O)n(-c2ccccc2)n1C	none
CCCCC(=O)NNC(=S)NC(=O)c1ccc([N+](=O)[O-])cc1	PfM18AAP inh-1 38.8 | PfM18AAP inh-2 inactive | CTSL1 counter-2 inactive
COc1ccc(-n2c(SCC(=O)NCc3ccco3)nc3sc4c(c3c2=O)CCN(C)C4)cc1	PfM18AAP inh-1 34 | PfM18AAP inh-2 inactive | CTSL1 counter-2 inactive
Cc1cc(OCC(=O)Nn2cnnc2)ccc1Br	PfM18AAP inh-1 55.9 | PfM18AAP inh-2 59.1 | CTSL1 counter-2 inactive
O=C(CSc1nc(-c2ccccc2)ns1)NCC1CCCO1 (centres undefined)	PfM18AAP inh-1 34.7 | PfM18AAP inh-2 inactive | CTSL1 counter-2 inactive
CC(C(=O)NCCCc1ccccc1)n1cccc1C(=O)c1ccccc1 (centres undefined)	none
C[C@H](Cc1ccccc1)Nc1ncnc2c1ncn2[C@@H]1O[C@H](CO)[C@@H](O)[C@H]1O	none (no result: PfM18AAP inh-1)
COC(=O)C(C)N(C#N)c1nc(C)cc(C)n1 (centres undefined)	none
N#CCC(=O)NNC(=S)Nc1ccccc1C(F)(F)F	PfM18AAP inh-1 46.1 | PfM18AAP inh-2 inactive | CTSL1 counter-2 inactive
C/C=C/c1cccc(-c2nc(C(=O)N3CCCCC3)cc3c2[C@H](CCO)N(C(=O)NC(C)C)C3)c1	none (no result: PfM18AAP inh-1, HDAC3 inhib, CTSL1 counter-1, AHR activator, GAA850 FXN act)
CCC(NC(C)C)C(O)c1ccc(O)c(O)c1 (centres undefined)	PfM18AAP inh-1 52 | PfM18AAP inh-2 inactive | CTSL1 counter-2 inactive
COc1ccc(NC(=O)n2nc(OC(=O)c3cccs3)cc2N)cc1	PfM18AAP inh-1 50, HDAC3 inhib inconclusive | PfM18AAP inh-2 inactive | CTSL1 counter-2 inactive
O=C(CCNS(=O)(=O)c1ccccc1F)OCc1ccccc1Cl	none (no result: PfM18AAP inh-1, CTSL1 counter-1)
COc1cc(C2Nc3ccc4ncccc4c3C3=C2C(=O)CCC3)cc(OC)c1O (centres undefined)	PfM18AAP inh-1 43 | PfM18AAP inh-2 inactive | CTSL1 counter-2 inactive
Cc1ccc(N(CCCCN2C(=O)c3ccccc3C2=O)C(=O)c2cccc([N+](=O)[O-])c2)cc1	none
CC1(C)NC(=O)N(CC(=O)OCC(=O)NC(=O)c2ccccc2)C1=O	none (no result: PfM18AAP inh-1, HDAC3 inhib)
O=S(=O)(NNc1nccc(C(F)(F)F)n1)c1cccc(Cl)c1Cl	PfM18AAP inh-1 56 | PfM18AAP inh-2 inactive | CTSL1 counter-2 inactive
S=C(N/N=C/c1ccccc1)N1CCOCC1	PfM18AAP inh-1 34 | PfM18AAP inh-2 inactive | CTSL1 counter-2 35
CCc1nnc(NC(=O)CSc2nnc(-c3ccccc3O)o2)s1	PfM18AAP inh-1 34 | PfM18AAP inh-2 inactive | CTSL1 counter-2 inactive
COc1ccc(/C=N\NC(=O)c2cc(O)c(O)c(O)c2)cc1COc1ccc(C(=O)OCC(C)C)cc1	PfM18AAP inh-1 32 | PfM18AAP inh-2 inactive | CTSL1 counter-2 inactive
c1ccc(-c2onc(-c3ccco3)c2-c2ccc3[nH]ccc3c2)cc1	none
Cc1cccc(C(=O)Nc2ccc3c(c2)ncn3C)c1	none
CCOC(=O)c1ccc(-c2c(-c3cc(OC)c(OC)c(OC)c3)noc2C)cc1F	none
O=C(NCc1ccco1)c1[nH]c(C(F)(F)F)nc1-c1ccccc1	none (no result: PfM18AAP inh-1, HDAC3 inhib, CTSL1 counter-1, AHR activator, GAA850 FXN act)
O=C1C=C(NNC(=O)c2cccnc2)CC(c2ccco2)C1 (centres undefined)	PfM18AAP inh-1 35.2 | PfM18AAP inh-2 inactive | CTSL1 counter-2 inactive
CCOC(=O)C1=C(C)N=c2s/c(=C/c3ccc(OCC(=O)O)cc3)c(=O)n2C1c1cc(OC)c(OC)c(OC)c1 (centres undefined)	none
CC(C)(C)Cc1nnc(NC(=O)CSc2ccccc2)s1	PfM18AAP inh-1 40 | PfM18AAP inh-2 inactive | CTSL1 counter-2 inactive
CCc1nc2c(OCc3cccc(OC)c3)cccn2c1N(C)C(=O)c1ccc(OC)cc1	none (no result: PfM18AAP inh-1, HDAC3 inhib, CTSL1 counter-1, AHR activator)
Cc1ccc(-n2cccc2/C=N/n2cnnc2)cc1Cl	PfM18AAP inh-1 39 | PfM18AAP inh-2 inactive | CTSL1 counter-2 inactive
Nc1ncnc2c1ncn2C1OC(CO)C2OC21 (centres undefined)	none (no result: PfM18AAP inh-1, HDAC3 inhib, CTSL1 counter-1, AHR activator, GAA850 FXN act)
Cc1ccc(C(=O)NC(=S)NNC(=O)CC#N)cc1	PfM18AAP inh-1 33.1 | PfM18AAP inh-2 inactive | CTSL1 counter-2 inactive
COc1ccc(-n2c(Cn3nnc4ccccc43)n[nH]c2=S)cc1	PfM18AAP inh-1 38.5 (no result: HDAC3 inhib) | PfM18AAP inh-2 inactive | CTSL1 counter-2 inactive
O=C(O)c1ccc(NS(=O)(=O)Cc2ccc(Cl)c(Cl)c2)cc1	none (no result: PfM18AAP inh-1, HDAC3 inhib, CTSL1 counter-1, AHR activator)
CCOC(=O)c1c(-c2cccs2)csc1N	PfM18AAP inh-1 36 | PfM18AAP inh-2 inactive | CTSL1 counter-2 inactive
CNC(=S)N(CCCO)Cc1cc2cc3c(cc2[nH]c1=O)OCO3	none
CC1(C)CC(=O)C/C(=N/NC(=O)COc2ccc3ccccc3c2Br)C1	none
Cc1cc(NC(=O)CSc2nnc(Cc3ccccc3)o2)no1	PfM18AAP inh-1 40 | PfM18AAP inh-2 inactive | CTSL1 counter-2 inactive
COc1ccc(/C=N\NC(=O)c2cc(O)c(O)c(O)c2)cc1CN1CCN(c2ccc(F)cc2)CC1	PfM18AAP inh-1 38 | PfM18AAP inh-2 inactive | CTSL1 counter-2 inactive
Oc1cccc(NC(=S)Nc2ccccc2)c1	none | PfM18AAP inh-2 inactive | CTSL1 counter-2 inactive
O=C(CSc1ncn[nH]1)Nc1ccc([N+](=O)[O-])cc1Br	PfM18AAP inh-1 67 | PfM18AAP inh-2 79 | CTSL1 counter-2 inactive
CCOc1cc(N2CCOCC2)c(OCC)cc1NC(=O)CSc1ncn[nH]1	PfM18AAP inh-1 49 | PfM18AAP inh-2 inactive | CTSL1 counter-2 inactive
CCOC(=O)CSc1ncnc2c1nnn2-c1ccc(F)cc1	none
O=C(NC(=S)Nc1cccc2ncccc12)c1cccs1	HDAC3 inhib inconclusive
CCOc1ccccc1NC(=O)Nn1cnnc1	PfM18AAP inh-1 60 | PfM18AAP inh-2 44 | CTSL1 counter-2 inactive
CCn1c(=O)n(CC)c2cc(N3CCCC3)c(NC(=O)c3c(F)cccc3F)cc21	PfM18AAP inh-1 35.2 | PfM18AAP inh-2 inactive | CTSL1 counter-2 inactive
N#Cc1cc(-c2ccccc2)nc(NN)n1	PfM18AAP inh-1 43 | PfM18AAP inh-2 31 | CTSL1 counter-2 inactive
COC(=O)[C@]12CCCCC=C1N(Cc1ccco1)C(=O)[C@H](CC(=O)NCC13CC4CC(CC(C4)C1)C3)C2	none (no result: PfM18AAP inh-1, HDAC3 inhib, CTSL1 counter-1, AHR activator, GAA850 FXN act)
CC/C(=N\NC(=S)Nc1cc(C)ccc1C)c1ccc(OC(F)F)cc1	HDAC3 inhib inconclusive
O=C1NC(=Nc2ccc(Cl)cc2)/C(=C/c2ccco2)S1	none

From PubChem BioAssay
